Assay outcomes as filed in PubChem BioAssay.
Compounds with a hit are over-represented: about 3.1% of the library has one in this group of screens.
KCNQ1 act: human KCNQ1 channel potentiation or activation; P51787; CHO-K1 KCNQ1, thallium flux FluxOR fluorescence; stronger effect = higher value; B-score at 10 µM; 310,000 compounds, 0.35% hits;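 active = fluorescence ratio B-score, a plate-corrected score, at least three library SD, with initial intensity B-score within 5 SD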
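Material: CHO-K1 cells stably expressing KCNQ1. Medium: assay buffer for compound exposure, DMSO matched across wells. Reagent: K+/Tl+ depolarizing stimulus. Compound dosing: single-concentration screen. Times: 37 °C overnight plating, 90-min dark dye load, 20-min compound pretreatment. Technique: FluxOR Tl+ flux fluorescence.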
KCNQ1 inh: human KCNQ1 channel inhibition. B-score at 10 µM. P51787. 310,000 compounds, 1.3% hits. AID 2642. CHO-K1 KCNQ1, FluxOR thallium flux fluorescence; stronger effect = higher value;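 active = compounds whose thallium flux B-score, printed positive for inhibition, exceeds three library SD while starting fluorescence stays within three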;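 note: channel opened by potassium depolarization with thallium stimulus after 20 min compound exposure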
KCNK9 inh: inhibitors of human KCNK9 two-pore domain potassium channel | Q9NPC2 | HEK293 KCNK9, FluxOR thallium flux fluorescence; stronger effect = lower value | AID 488922 | B-score at 10 µM | 310,000 compounds, 1.2% hits;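 active = ratio B-score over 3 SD below the library mean, with starting fluorescence within 5 SD of its mean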;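 note: negative B-score means less thallium flux so channel inhibition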
hERG rescue: hERG (human) protection from proarrhythmic block | 310,000 compounds, 0.51% hits | activation (rescue from dofetilide block), less the hit threshold, % at 10 µM | AID 1511 | CHO-hERG, FluxOR thallium flux, dofetilide IC70 present;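 active = activation above the mean of controls blocked by dofetilide plus 5 SD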;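 note: thallium influx through hERG after potassium depolarization seen as dye fluorescence rise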
KCNK3 inh: human KCNK3 channel inhibition, primary screen; 340,000 compounds, 0.84% hits; CHO-KCNK3 thallium flux, FluxOR fluorescence; stronger effect = lower value; B-score at 10 µM;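 active = B-score under library mean minus 4 SD, starting fluorescence ratio at most library mean plus 5 SD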;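 note: more negative B-score means stronger inhibition of thallium flux through KCNK3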
Target sequence (O14649 whole entry, looked up): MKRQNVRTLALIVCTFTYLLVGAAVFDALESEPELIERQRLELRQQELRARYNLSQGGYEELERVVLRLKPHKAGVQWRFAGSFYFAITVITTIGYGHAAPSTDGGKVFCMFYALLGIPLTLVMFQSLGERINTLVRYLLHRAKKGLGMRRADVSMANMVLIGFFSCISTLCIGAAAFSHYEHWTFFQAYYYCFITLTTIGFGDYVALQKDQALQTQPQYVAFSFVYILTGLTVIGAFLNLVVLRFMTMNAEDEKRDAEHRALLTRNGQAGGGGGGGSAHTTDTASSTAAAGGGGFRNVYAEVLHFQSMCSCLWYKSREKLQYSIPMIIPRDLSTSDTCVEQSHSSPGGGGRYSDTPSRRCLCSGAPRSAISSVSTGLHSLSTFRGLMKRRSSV
KCNK9 inh conf: human KCNK9 inhibitor confirmation; inhibition, % at 10 µM; 4,900 compounds, 43% hits; HEK293 KCNK9 cells, FluxOR thallium flux fluorescence; shares compounds with KCNK9 inh;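 active = thallium signal inhibited by more than 5 SD of the compound-free buffer control wells, on both duplicate plates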;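 note: 0% = assay buffer control wells without compound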
Kir21 sel: tests whether KCNK9 modulators also affect mouse Kir2.1 | shares compounds with KCNK9 inh | 4,900 compounds, 4% hits | Kir2.1 cells, FluxOR thallium flux fluorescence | inhibition, % at 10 µM;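 active = thallium signal drop more than 5 SD beyond the mean of the no-compound control wells, seen in both duplicate plates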;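 note: signal is fluorescence rise after thallium addition divided by baseline fluorescence; plate controls were assay buffer only for no effect and full block by chlorpromazine control for full effect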
KCNK9 uninduced: non-induced cell nonspecific activity of KCNK9 modulators. inhibition, % at 10 µM. 4,900 compounds, 40% hits. shares compounds with KCNK9 inh. non-induced KCNK9-HEK293, FluxOR thallium flux;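 active = thallium signal drop beyond 5 SD of the untreated control mean, on both duplicate plates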;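 note: plate controls were buffer only IC0 wells for no effect and SID17386958 at its maximal inhibitory level for full effect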
* hit, by the source's call; i = inactive; / = no result shown.

SMILES | KCNQ1 act | KCNQ1 inh | KCNK9 inh | hERG rescue | KCNK3 inh | KCNK9 inh conf | Kir21 sel | KCNK9 uninduced
COc1cc(/C=C2\SC(=Nc3ccccc3)N(Cc3ccco3)C2=O)ccc1OC(C)C(=O)O (stereo unspecified) | i | i | i | -10.5 | i | / | / | /
Cc1nc(-c2cccc(S(=O)(=O)N3CCCCCC3)c2)cs1 | i | i | i | -5.8 | i | i | i | i
COc1ccc2c(C)c(C(=O)N3CCN(Cc4ccccc4)CC3)oc2c1 | i | i | i | -7.8 | i | i | i | i
COc1ccc(F)cc1S(=O)(=O)N1CCN(Cc2ccc3c(c2)OCO3)CC1 | i | i | i | -10.2 | i | i | i | i
O=C(NNC(=S)Nc1ccc(Cl)cc1Cl)c1ccc(N2CCOCC2)c([N+](=O)[O-])c1 | i | 6* | i | -10.0 | i | i | i | i
Cc1nc(-c2coc3c(CN(C)C)c(O)ccc3c2=O)cs1 | i | i | -8.17* | -10.0 | i | i | i | i
CN(C)c1ccc(C(=O)c2ccc(N(C)C)c3ccccc23)cc1 | i | i | i | -4.0 | i | i | i | i
CCOC(=O)c1c(-c2ccccc2)csc1NC(=O)CSc1nc(C)cc(C)n1 | i | i | i | -9.9 | i | i | i | i
CCc1cccc(NC(=S)N2CCC(c3ccccc3)C2)c1 (stereo unspecified) | i | i | i | -10.4 | i | i | i | i
C=CCC1(CC=C)CCCN1C(=O)c1cc(COc2ccc(F)c(F)c2)on1 | i | 10* | i | -5.4 | i | i | i | i
Cc1ccccc1Nc1scc(-c2ccc(Cl)cc2)[n+]1-c1ccccc1C | i | i | -8.37* | -17.2 | i | 62.5%* | i | i
O=C(Nc1ccccc1)N1N=CCC1c1ccccc1 (stereo unspecified) | i | i | i | -5.7 | i | / | / | /
C=CCc1ccc(O)c(-c2cc(CC=C)ccc2O)c1 | i | i | -16.5* | -11.8 | i | 61.5%* | i | i
Cc1cccc(Nc2nc(-c3ccc4c(c3)OCCO4)cs2)c1 | i | i | i | -5.7 | i | i | i | i
COCCn1c(SCC(=O)Nc2cc(C)on2)nc2cc(Cl)ccc2c1=O | / | / | / | / | i | / | / | /
Cc1cccc(NCN2C(=O)c3ccncc3C2=O)n1 | i | i | i | -6.0 | i | i | i | i
COCCn1c(SCC(=O)NC(=O)NCc2ccccc2)nc2ccccc2c1=O | / | / | / | / | i | / | / | /
O=C(NCCN1CCOCC1)c1c(O)nc2sccn2c1=O | i | i | i | 0.4 | i | / | / | /
CC(C)c1ccc(C2(C)NC(=O)N(CC(=O)NC3CCCC(C)C3C)C2=O)cc1 (stereo unspecified) | / | / | / | / | i | / | / | /
O=C(c1ccccc1Cl)N1N=C(c2ccc(Br)cc2)CC1c1nc2ccccc2[nH]1 (stereo unspecified) | i | i | -8.94* | -7.2 | i | 35.5%* | i | 29.5%*
O=C(Nc1cccc(-c2nnc(-c3ccccc3)o2)c1)c1ccc(Br)o1 | i | i | -19.8* | -2.5 | i | 44.0%* | i | i
Cc1ccc([N+](=O)[O-])cc1N/C=C1\CCc2ccccc2C1=O | i | i | i | -5.5 | i | / | / | /
COc1cc(C2c3c(c(C)c(C)oc3=O)Oc3c(C)c(C)oc(=O)c32)ccc1OS(=O)(=O)c1ccc(C)cc1 | / | / | / | / | i | / | / | /
COc1ccc(Nc2nnc(SC(C(=O)Nc3cc(C)ccc3C)c3ccccc3)s2)cc1 (stereo unspecified) | i | i | i | -13.6 | i | / | / | /
CCCCn1c(SCC(=O)c2ccc(O)c(O)c2)nc2ccsc2c1=O | i | i | -16.2* | -19.7 | i | 40.0%* | i | i
SMILES | KCNQ1 act | KCNQ1 inh | KCNK9 inh | hERG rescue | KCNK3 inh | KCNK9 inh conf | Kir21 sel | KCNK9 uninduced
O=CNc1c(Br)cc2c(c1Br)Cc1cc(Br)ccc1-2 | / | / | / | / | i | / | / | /
CC(C)c1nc(C(=O)N2CCCC(N3CCN(c4cccc(Cl)c4)CC3)C2)cs1 (stereo unspecified) | i | i | i | -7.1 | i | i | i | i
COc1ccc(N2CC(C)Cn3c2nc2c3c(=O)n(Cc3ccc(F)cc3)c(=O)n2C)c(OC)c1 (stereo unspecified) | i | i | i | -6.3 | i | / | / | /
Cc1cnc(C(=O)Nc2ccc(C)c(S(=O)(=O)N3CCCCCC3)c2)cn1 | / | / | / | / | i | / | / | /
CC(=O)N1CCCc2cc(S(=O)(=O)N3CCCC(C(=O)N4CCN(c5ccccc5)CC4)C3)ccc21 (stereo unspecified) | i | i | i | -14.2 | i | / | / | /
Cc1cc(=O)[nH]c(NC(=O)Cc2ccccc2)n1 | / | / | / | / | i | / | / | /
C/C(=C\c1ccccc1)C(=O)N1CCN(c2cccc(C(F)(F)F)c2)CC1 | i | i | i | -9.6 | i | i | i | i
COc1cccc(-c2noc(C(C)n3nc(C)c([N+](=O)[O-])c3C)n2)c1 (stereo unspecified) | i | i | i | -6.5 | i | / | / | /
N#C/C(=C/c1ccc(N2CCCCCC2)o1)c1cccc(F)c1 | i | 9* | -15.1* | -26.0 | -13* | 74.0%* | i | 71.0%*
Cc1cc(C)n2nc(CC(=O)NNC(=O)c3ccccc3Cl)nc2n1 | i | i | i | -3.4 | i | / | / | /
COc1cccc(C2CCCN2Cc2nc(CCC(C)C)no2)c1 (stereo unspecified) | i | i | i | -15.0 | i | i | i | i
CC1CCCC(NC(=O)NC(=O)COC(=O)c2ccc(O)cc2O)C1C (stereo unspecified) | / | / | / | / | i | / | / | /
CCCCOC(=O)C1=C(C)NC2=C(C(=O)CCC2)C1c1cc(OC)ccc1OC (stereo unspecified) | i | i | i | -9.1 | i | / | / | /
N#Cc1ccc(NC(=O)Cn2cnc([N+](=O)[O-])c2)cc1 | i | i | i | -9.8 | i | / | / | /
COc1cc(CNC2CCCCCC2)cc(OC)c1OC | i | i | i | -8.9 | i | / | / | /
CCOc1cc(CNc2ccc3c(c2)OCCO3)cc(Br)c1OCC | i | i | i | -6.6 | i | i | i | i
